Experimental data reported in ChEMBL document CHEMBL4004869, “3-Phenylalkyl-2H-chromenes and -chromans as novel rhinovirus infection inhibitors” (Bioorg Med Chem, 2017).

Legend:
[1] = Cytotoxicity against human HeLa cells assessed as changes in morphology after 3 days by microscopic method; format: cell-based; details: read-out: MNCC
Outline: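 HeLa cytotoxicity by XTT colorimetric assay plus microscopy after 3 days at 37 °C. MNCC is the highest concentration leaving morphology and viability of all cells unaffected. CC50 is the dose reducing viability by 50% of untreated controls. Two independent assays in triplicate.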

[2] = Cytotoxicity against human HeLa cells assessed as reduction in cell viability by XTT assay; format: cell-based
Outline: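 HeLa cytotoxicity by XTT colorimetric assay plus microscopy after 3 days at 37 °C. MNCC is the highest concentration leaving morphology and viability of all cells unaffected. Two independent assays in triplicate.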

rhinovirus A1B = experiment: Antiviral activity against HRV 1B infected in human HeLa cells after 72 hrs by plaque reduction assay; format: functional, cell-based
Outline: (§1)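 Plaque reduction in HeLa monolayers infected with virus giving about 100 plaques per well. Compound tested dose-dependently starting from the maximum non-cytotoxic concentration, with ethanol stocks diluted in medium just before use. Where 50% is not reached, percent inhibition at MNCC is given. Two independent assays in triplicate, mean ± SD.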

[3] = Selectivity index, ratio of CC50 for human HeLa cells to IC50 for HRV 14 infected in human HeLa cells
Outline: (§2)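 Selectivity index is CC50 (XTT, HeLa) divided by IC50 from HeLa plaque reduction against the stated serotype.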

[4] = Selectivity index, ratio of CC50 for human HeLa cells to IC50 for HRV 1B infected in human HeLa cells; outline: as §2
rhinovirus B14 [5] = experiment: Antiviral activity against HRV 14 infected in human HeLa cells after 72 hrs by plaque reduction assay; format: functional, cell-based
Outline: as §1, with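 “use. IC50 is the dose cutting plaque number by 50%, read from log concentration versus percent plaque reduction.” for “use.”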

rhinovirus B14 [6] = experiment: Antiviral activity against HRV 14 infected in human HeLa cells at MNCC after 72 hrs by plaque reduction assay relative to control; format: functional; parameters: scale not given: the % may be the effect or the level left
Outline: as §1, with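 “use. IC50 is the dose cutting plaque number by 50%, read from log concentration versus percent plaque reduction.” for “use.”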

[7] = Rhinovirus B, HeLa, 72 h, read-out: IC50
[8] = Rhinovirus A, HeLa, 72 h, read-out: IC50

| Structure (SMILES) | MNTC at 72 h [1] [µM] | CC50 [2] [µM] | IC50 (rhinovirus A1B; hela) | Ratio CC50/IC50 [3] | Ratio CC50/IC50 [4] | Activity (rhinovirus B14 [5]) | IC50 (rhinovirus B14 [5]; [7]) [µM] | Activity (rhinovirus A1B) | IC50 (rhinovirus A1B; [8]) [µM] | Activity (rhinovirus B14 [6]) [%] | IC50 (rhinovirus B14 [5]; hela) |
| --- | --- | --- | --- | --- | --- | --- | --- | --- | --- | --- | --- |
| O=C(/C=C/C1=Cc2ccccc2OC1)c1ccccc1 | 25 | 50 | Not Active | – | – | – | – | – | – | – | – |
| Clc1ccc(CCCC2COc3ccc(Cl)cc3C2)cc1 (configuration not stated) | 100 | 200 | – | 6.67 | 357.14 | Dose-dependent effect | 30 | Dose-dependent effect | 0.56 | – | – |
| c1ccc(CCC2COc3ccccc3C2)cc1 (configuration not stated) | 3.12 | 6.25 | – | – | 12.75 | Dose-dependent effect | > 3.12 | Dose-dependent effect | 0.49 | 16 | – |
| c1ccc(CCCCC2COc3ccccc3C2)cc1 (configuration not stated) | 50 | 100 | – | – | 140.84 | Dose-dependent effect | > 50 | Dose-dependent effect | 0.71 | 25 | – |
| C1=C(CCc2ccccc2)COc2ccccc21 | 25 | 50 | – | – | 104.17 | Dose-dependent effect | > 25 | Dose-dependent effect | 0.48 | 26 | – |
| C1=C(CCCCc2ccccc2)COc2ccccc21 | 50 | 100 | – | 7.87 | 185.18 | Dose-dependent effect | 12.7 | Dose-dependent effect | 0.54 | – | – |
| C/C(=C\c1ccccc1)C1=Cc2ccccc2OC1 | 12.5 | 25 | Not Active | – | – | – | – | – | – | – | Not Active |
| c1ccc(CCCC2COc3ccccc3C2)cc1 (configuration not stated) | 100 | 200 | – | – | 20.85 | Dose-dependent effect | > 100 | Dose-dependent effect | 9.59 | 37 | – |
| Clc1ccc2c(c1)CC(CCCc1ccccc1)CO2 (configuration not stated) | 100 | 200 | – | 8 | 111.73 | Dose-dependent effect | 25 | Dose-dependent effect | 1.79 | – | – |
| C1=C(CCCCCc2ccccc2)COc2ccccc21 | 50 | 100 | – | – | 178.57 | Dose-dependent effect | > 50 | Dose-dependent effect | 0.56 | 37 | – |
| c1ccc(CCCCCC2COc3ccccc3C2)cc1 (configuration not stated) | 100 | 200 | – | 6.05 | 42.19 | Dose-dependent effect | 33 | Dose-dependent effect | 4.74 | – | – |
| C1=C(CCCc2ccccc2)COc2ccccc21 | 100 | 200 | – | 4.94 | 84.39 | Dose-dependent effect | 40.5 | Dose-dependent effect | 2.37 | – | – |
